From ChEMBL document CHEMBL1127078, “Fluorocyclopropyl quinolones. 1. Synthesis and structure-activity relationships of 1-(2-fluorocyclopropyl)-3-pyridonecarboxylic acid antibacterial agents” (J Med Chem, 1993)
In brackets after ≈: the same amount, converted by molar mass.

Legend:
Pseudomonas aeruginosa = experiment: Tested for minimum inhibitory concentration against Pseudomonas aeruginosa 32121; format: functional
Procedure, shortened: (§1)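 Twofold broth microdilution in Mueller-Hinton broth, inoculum approximately 10^6 cfu/mL. Plates incubated 18 h at 37 °C. MIC taken as the lowest concentration preventing visible bacterial growth.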

Streptococcus pyogenes = experiment: Tested for minimum inhibitory concentration against Streptococcus pyogenes G-36; format: functional; procedure, shortened: as §1
Staphylococcus aureus [1] = experiment: Tested for minimum inhibitory concentration against Staphylococcus aureus 209P; format: functional; procedure, shortened: as §1
Enterococcus faecalis = experiment: Tested for minimum inhibitory concentration against Enterococcus faecalis ATCC 19433; format: functional; procedure, shortened: as §1
Klebsiella pneumoniae = experiment: Tested for minimum inhibitory concentration against Klebsiella pneumoniae; format: functional; procedure, shortened: as §1
Staphylococcus aureus [2] = experiment: Tested for minimum inhibitory concentration against Staphylococcus aureus Smith; format: functional; procedure, shortened: as §1
[3] = test system: Staphylococcus epidermidis; experiment: Tested for minimum inhibitory concentration against Staphylococcus epidermidis 56556; format: functional; procedure, shortened: as §1
Enterobacter cloacae [4] = experiment: (§2) Tested for minimum inhibitory concentration against Enterobacter cloacae 03400; format: functional; procedure, shortened: as §1
Escherichia coli [5] = experiment: Tested for minimum inhibitory concentration against Escherichia coli NIHJ; format: functional; procedure, shortened: as §1
Proteus vulgaris = experiment: Tested for minimum inhibitory concentration against Proteus vulgaris 08601; format: functional; procedure, shortened: as §1
Escherichia coli [6] = experiment: Tested for minimum inhibitory concentration against Escherichia coli KL-16; format: functional; procedure, shortened: as §1
[7] = Partition coefficient of the compound; format: ADME; settings: CHCl3-0.1 M phosphate buffer (pH 7.4)
Procedure, shortened: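 Shake-flask distribution between CHCl3 and 0.1 M sodium phosphate buffer pH 7.4, each phase presaturated with the other. About 1–2 mg sample dissolved in the aqueous phase and its UV maximum absorbance recorded. Equal 10 mL volumes shaken 30 min at room temperature, then left 1 h to separate. Aqueous-layer UV maximum re-read. P' calculated as a ratio of the absorbance readings.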

[8] = target: DNA gyrase (Escherichia coli) (UniProt P0AES6+P0AES4); experiment: Dose required to inhibit DNA gyrase in Escherichia coli; format: protein-complex assay
Enterobacter cloacae [9] = experiment: as §2; format: functional; remark: listed apart in the source
[10] = Escherichia coli, read-out: MIC
[11] = Proteus vulgaris, read-out: MIC
[12] = Klebsiella pneumoniae, read-out: MIC
[13] = Staphylococcus aureus, read-out: MIC
[14] = Pseudomonas aeruginosa, read-out: MIC
[15] = Enterococcus faecalis, ATCC 19433, read-out: MIC
[16] = Staphylococcus epidermidis, read-out: MIC

Work on `C[C@H]1CN(c2c(F)cc3c(=O)c(C(=O)O)cn(C4CC4F)c3c2F)CCN1` (stereo in doubt; 32) yielded an MIC (Pseudomonas aeruginosa) of 0.1 µg/mL (≈ 0.262 µM), an MIC (Streptococcus pyogenes) of 1.56 µg/mL (≈ 4.09 µM) and an MIC (Staphylococcus aureus [1]) of 0.1 µg/mL (≈ 0.262 µM). The MIC (Enterococcus faecalis) was 0.78 µg/mL (≈ 2.05 µM), the MIC (Klebsiella pneumoniae) was “<=0.05 ug ml-1” and the MIC (Staphylococcus aureus [2]) was “<=0.05 ug ml-1”. The MIC [3] was 0.2 µg/mL (≈ 0.524 µM).

`C[C@H]1CN(c2c(F)cc3c(=O)c(C(=O)O)cn(C4CC4F)c3c2F)CCN1` (stereo in doubt; 33) gave an MIC (Enterobacter cloacae [4]) of no more than 0.05 µg/mL, an MIC (Pseudomonas aeruginosa) of 0.39 µg/mL (≈ 1.02 µM) and an MIC (Streptococcus pyogenes) of 50 µg/mL (≈ 131 µM). For the same compound, the MIC (Escherichia coli [5]; [10]) was no more than 0.05 µg/mL, the MIC (Staphylococcus aureus [1]) was 1.56 µg/mL (≈ 4.09 µM) and the MIC (Enterococcus faecalis) was 12.5 µg/mL (≈ 32.8 µM). It also gave an MIC (Proteus vulgaris; [11]) of no more than 0.05 µg/mL, an MIC (Klebsiella pneumoniae; [12]) of 0.1 µg/mL (≈ 0.262 µM) and an MIC (Staphylococcus aureus [2]) of 0.78 µg/mL (≈ 2.05 µM). For the same compound, the MIC [3] was 3.13 µg/mL (≈ 8.21 µM).

Compound `C[C@@H]1CN(c2c(F)cc3c(=O)c(C(=O)O)cn(C4CC4F)c3c2F)CCN1` (stereo in doubt; 34) has an MIC (Enterobacter cloacae [4]) of no more than 0.05 µg/mL, an MIC (Pseudomonas aeruginosa) of 0.1 µg/mL (≈ 0.262 µM) and an MIC (Streptococcus pyogenes) of 0.78 µg/mL (≈ 2.05 µM). The MIC (Escherichia coli [5]; [10]) was no more than 0.05 µg/mL, the MIC (Staphylococcus aureus [1]) was 0.1 µg/mL (≈ 0.262 µM) and the MIC (Enterococcus faecalis) was 0.78 µg/mL (≈ 2.05 µM). The MIC (Proteus vulgaris) was “<=0.05 ug ml-1”, the MIC (Klebsiella pneumoniae; [12]) was 0.1 µg/mL (≈ 0.262 µM) and the MIC (Staphylococcus aureus [2]) was no more than 0.05 µg/mL. For the same compound, the MIC [3] was 0.2 µg/mL (≈ 0.524 µM).

With `C[C@@H]1CN(c2c(F)cc3c(=O)c(C(=O)O)cn(C4CC4F)c3c2F)CCN1` (stereo in doubt; 35) the MIC (Pseudomonas aeruginosa) was 0.78 µg/mL (≈ 2.05 µM), the MIC (Streptococcus pyogenes) was 50 µg/mL (≈ 131 µM) and the MIC (Staphylococcus aureus [1]) was 1.56 µg/mL (≈ 4.09 µM). It also gave an MIC (Enterococcus faecalis) of 12.5 µg/mL (≈ 32.8 µM), an MIC (Proteus vulgaris) of 0.2 µg/mL (≈ 0.524 µM) and an MIC (Klebsiella pneumoniae) of 0.2 µg/mL (≈ 0.524 µM). The MIC (Staphylococcus aureus [2]; [13]) was 0.78 µg/mL (≈ 2.05 µM) and the MIC [3] was 3.13 µg/mL (≈ 8.21 µM).

For `CN1CCN(c2nc3c(cc2F)c(=O)c(C(=O)O)cn3C2CC2F)CC1` (stereo in doubt; 36), the MIC (Pseudomonas aeruginosa) was 0.2 µg/mL (≈ 0.549 µM), the MIC (Streptococcus pyogenes) was 6.25 µg/mL (≈ 17.2 µM) and the MIC (Staphylococcus aureus [1]) was 0.39 µg/mL (≈ 1.07 µM). It also gave an MIC (Enterococcus faecalis) of 1.56 µg/mL (≈ 4.28 µM), an MIC (Proteus vulgaris) of 0.2 µg/mL (≈ 0.549 µM) and an MIC (Klebsiella pneumoniae) of 0.2 µg/mL (≈ 0.549 µM). For the same compound, the MIC (Staphylococcus aureus [2]) was 0.2 µg/mL (≈ 0.549 µM) and the MIC [3] was 0.39 µg/mL (≈ 1.07 µM).

Compound `CN1CCN(c2nc3c(cc2F)c(=O)c(C(=O)O)cn3C2CC2F)CC1` (stereo in doubt; 37) has an MIC (Enterobacter cloacae [4]) of no more than 0.05 µg/mL, an MIC (Pseudomonas aeruginosa) of 0.78 µg/mL (≈ 2.14 µM) and an MIC (Streptococcus pyogenes) of 25 µg/mL (≈ 68.6 µM). For the same compound, the MIC (Escherichia coli [5]; [10]) was no more than 0.05 µg/mL, the MIC (Staphylococcus aureus [1]) was 1.56 µg/mL (≈ 4.28 µM) and the MIC (Enterococcus faecalis) was 25 µg/mL (≈ 68.6 µM). It also gave an MIC (Proteus vulgaris; [11]) of 0.2 µg/mL (≈ 0.549 µM), an MIC (Klebsiella pneumoniae; [12]) of 0.2 µg/mL (≈ 0.549 µM) and an MIC (Staphylococcus aureus [2]) of 0.78 µg/mL (≈ 2.14 µM). For the same compound, the MIC [3] was 1.56 µg/mL (≈ 4.28 µM).

For `CN1CCN(c2cc3c(cc2F)c(=O)c(C(=O)O)cn3[C@@H]2C[C@@H]2F)CC1` (stereo in doubt; 38) [listing 1 of 2 here], the MIC (Pseudomonas aeruginosa) was 0.1 µg/mL (≈ 0.275 µM), the MIC (Klebsiella pneumoniae) was “<=0.05 ug ml-1” and the MIC (Escherichia coli [6]) was 0.025 µg/mL (≈ 0.0688 µM). For the same compound, the “P'” value [7] was 7.3 and the MIC [3] was 0.2 µg/mL (≈ 0.55 µM).

With `CN1CCN(c2cc3c(cc2F)c(=O)c(C(=O)O)cn3[C@@H]2C[C@@H]2F)CC1` (stereo in doubt; 38) [listing 2 of 2 here] the ID50 [8] was 0.18 µg/mL (≈ 0.495 µM).

Compound `CN1CCN(c2cc3c(cc2F)c(=O)c(C(=O)O)cn3[C@@H]2C[C@@H]2F)CC1` (stereo in doubt; 39) [listing 1 of 2 here] has an MIC (Pseudomonas aeruginosa; [14]) of 0.2 µg/mL (≈ 0.55 µM), an MIC (Streptococcus pyogenes; Streptococcus pyogenes, read-out: MIC) of 1.56 µg/mL (≈ 4.29 µM) and an MIC (Escherichia coli [5]) of no more than 0.05 µg/mL. For the same compound, the MIC (Staphylococcus aureus [1]; [13]) was 0.1 µg/mL (≈ 0.275 µM), the MIC (Enterobacter cloacae [9]) was no more than 0.05 µg/mL and the MIC (Enterococcus faecalis; [15]) was 0.78 µg/mL (≈ 2.15 µM). It also gave an MIC (Proteus vulgaris; [11]) of no more than 0.05 µg/mL, an MIC (Klebsiella pneumoniae; [12]) of 0.1 µg/mL (≈ 0.275 µM) and an MIC (Staphylococcus aureus [2]; [13]) of no more than 0.05 µg/mL. For the same compound, the MIC (Escherichia coli [6]; [10]) was 0.05 µg/mL (≈ 0.138 µM), the “P'” value [7] was 7 and the MIC [3, 16] was 0.2 µg/mL (≈ 0.55 µM).

In the case of `CN1CCN(c2cc3c(cc2F)c(=O)c(C(=O)O)cn3[C@@H]2C[C@@H]2F)CC1` (stereo in doubt; 39) [listing 2 of 2 here], the ID50 [8] is reported as 0.34 µg/mL (≈ 0.936 µM).

`O=C(O)c1cn(C2CC2)c2cc(N3CCNCC3)c(F)cc2c1=O` [CIPROFLOXACIN] showed an MIC (Pseudomonas aeruginosa; [14]) of no more than 0.05 µg/mL, an MIC (Escherichia coli [5]) of no more than 0.05 µg/mL and an MIC (Staphylococcus aureus [1]; [13]) of 0.1 µg/mL (≈ 0.302 µM). For the same compound, the MIC (Enterococcus faecalis; [15]) was 0.78 µg/mL (≈ 2.35 µM), the MIC (Proteus vulgaris; [11]) was no more than 0.05 µg/mL and the MIC (Klebsiella pneumoniae; [12]) was no more than 0.05 µg/mL. It also gave an MIC (Staphylococcus aureus [2]; [13]) of no more than 0.05 µg/mL, an MIC (Escherichia coli [6]; [10]) of 0.025 µg/mL (≈ 0.0754 µM) and an ID50 [8] of 0.13 µg/mL (≈ 0.392 µM). It also gave an MIC [3, 16] of 0.2 µg/mL (≈ 0.604 µM).
